Laboratory results taken from ChEMBL document CHEMBL1165950, “Design and synthesis of new potent anticancer pyrazoles with high FLT3 kinase inhibitory selectivity” (Bioorg Med Chem, 2010).

Legend:
Type in all cases: functional
NCI-H460 = assay: Growth inhibition of human NCI-H460 cells after 48 hrs by sulforhodamine B assay; settings: NCI-H460, 48 h; for CC50: read-out: LC50 (the source's name)
Procedure, shortened: (§1)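 NCI 60-cell screen, five-dose mode. Cells grown in RPMI 1640 with 5% FBS and 2 mM L-glutamine and plated at 5000-40,000 cells/well according to doubling time. After 24 h preincubation, a Tz plate was TCA-fixed. Five concentrations (10-fold or 1/2 log dilutions) were applied for 48 h at 37 °C. SRB staining read at 515 nm. IC50 taken from [(Ti-Tz)/(C-Tz)]×100 = 50.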

T47D [1] = assay: Cytotoxicity against human T47D cells assessed as cell growth at 1 uM after 48 hrs by sulforhodamine B assay; settings: read-out: Activity
BT-549 = assay: Cytotoxicity against human BT549 cells assessed as cell growth at 10 uM after 48 hrs by sulforhodamine B assay; settings: BT-549, 48 h, read-out: Activity
Procedure, shortened: (§2)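 NCI-60 five-dose screen. Cells were grown in RPMI 1640 with 5% FBS and 2 mM L-glutamine, plated at 5000–40,000 cells/well and preincubated for 24 h. Time-zero plates were TCA-fixed. DMSO-solubilized drug was added at five concentrations (10-fold or ½-log serial dilutions) for 48 h at 37 °C, 5% CO2. Cells were TCA-fixed, stained with 0.4% SRB and read at 515 nm. Percent growth used time-zero, control and test absorbances.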

A549 [2] = assay: Cytotoxicity against human A549 cells assessed as cell growth at 0.001 uM after 48 hrs by sulforhodamine B assay; settings: A549, 48 h, read-out: Activity; procedure, shortened: as §2
CAKI-1 = assay: Cytotoxicity against human Caki1 cells assessed as cell growth at 10 uM; settings: read-out: Activity
Procedure, shortened: (§3)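 Single-dose NCI-60 screen at 10 µM. Cells were grown in RPMI 1640 with 5% FBS and 2 mM L-glutamine, then treated for 48 h at 37 °C. Protein was measured by SRB staining with absorbance at 515 nm. Percentage growth was recorded, and inhibition percentage was calculated as 100 minus growth percentage.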

OVCAR-8 = assay: Growth inhibition of human OVCAR8 cells after 48 hrs by sulforhodamine B assay; settings: OVCAR-8, 48 h; for CC50: read-out: LC50 (the source's name); procedure, shortened: as §1
HT-29 = assay: Cytotoxicity against human HT-29 cells assessed as cell growth at 100 nM after 48 hrs by sulforhodamine B assay; settings: HT-29, 48 h, read-out: Activity
PC-3 = assay: Cytotoxicity against human PC3 cells assessed as cell growth at 0.001 uM after 48 hrs by sulforhodamine B assay; settings: PC-3, 48 h, read-out: Activity
NCI/ADR-RES = assay: Cytotoxicity against human NCI/ADR-RES cells assessed as cell growth at 0.01 uM after 48 hrs by sulforhodamine B assay; settings: read-out: Activity
M14 [3] = assay: Growth inhibition of human M14 cells after 48 hrs by sulforhodamine B assay; settings: M14, 48 h; procedure, shortened: as §1
LOX IMVI [4] = assay: Cytotoxicity against human LOXIMVI cells assessed as cell growth at 0.001 uM after 48 hrs by sulforhodamine B assay; settings: read-out: Activity
T47D [5] = assay: Cytotoxicity against human T47D cells assessed as cell growth at 10 uM after 48 hrs by sulforhodamine B assay; settings: read-out: Activity
OVCAR-4 = assay: Growth inhibition of human OVCAR4 cells after 48 hrs by sulforhodamine B assay; settings: OVCAR-4, 48 h; for CC50: read-out: LC50 (the source's name); procedure, shortened: as §1
UACC-62 = assay: Cytotoxicity against human UACC62 cells assessed as cell growth at 1 uM after 48 hrs by sulforhodamine B assay; settings: UACC-62, 48 h, read-out: Activity
NCI-H322M [6] = assay: Cytotoxicity against human NCI-H322M cells assessed as cell growth at 0.001 uM after 48 hrs by sulforhodamine B assay; settings: read-out: Activity
SK-OV-3 = assay: Cytotoxicity against human SKOV3 cells assessed as cell growth at 0.01 uM after 48 hrs by sulforhodamine B assay; settings: SK-OV-3, 48 h, read-out: Activity
M14 [7] = assay: Cytotoxicity against human M14 cells assessed as cell growth at 100 nM after 48 hrs by sulforhodamine B assay; settings: M14, 48 h, read-out: Activity
SW-620 [8] = assay: Cytotoxicity against human SW620 cells assessed as cell growth at 1 uM after 48 hrs by sulforhodamine B assay; settings: SW-620, 48 h, read-out: Activity
LOX IMVI [9] = assay: Growth inhibition of human LOXIMVI cells after 48 hrs by sulforhodamine B assay; settings: for CC50: read-out: LC50 (the source's name); procedure, shortened: as §1
HCT-116 = assay: Growth inhibition of human HCT116 cells after 48 hrs by sulforhodamine B assay; settings: HCT-116, 48 h; for CC50: read-out: LC50 (the source's name); procedure, shortened: as §1
SW-620 [10] = assay: Growth inhibition of human SW620 cells after 48 hrs by sulforhodamine B assay; settings: SW-620, 48 h; for CC50: read-out: LC50 (the source's name); procedure, shortened: as §1
NCI-H322M [11] = assay: Cytotoxicity against human NCI-H322M cells assessed as cell growth at 100 nM after 48 hrs by sulforhodamine B assay; settings: read-out: Activity
ACHN = assay: Growth inhibition of human ACHN cells after 48 hrs by sulforhodamine B assay
Procedure, shortened: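 NCI five-dose SRB assay in RPMI 1640 with 5% FBS and 2 mM L-glutamine. Cells were preincubated 24 h, then exposed 48 h at 37 °C to five concentrations (10-fold or half-log serial dilutions from DMSO stocks). TCA fixation, SRB staining, and absorbance at 515 nm followed. IC50 was taken where [(Ti−Tz)/(C−Tz)]×100 = 50, with Tz as time-zero cell density.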

HCC 2998 = assay: Cytotoxicity against human HCC2998 cells assessed as cell growth at 10 uM; settings: read-out: Activity; procedure, shortened: as §3
SF-268 = assay: Cytotoxicity against human SF268 cells assessed as cell growth at 0.001 uM after 48 hrs by sulforhodamine B assay; settings: SF-268, 48 h, read-out: Activity
M14 [12] = assay: Cytotoxicity against human M14 cells assessed as cell growth at 1 uM after 48 hrs by sulforhodamine B assay; settings: M14, 48 h, read-out: Activity
A549 [13] = assay: Cytotoxicity against human A549 cells assessed as cell growth at 10 uM after 48 hrs by sulforhodamine B assay; settings: A549, 48 h, read-out: Activity; procedure, shortened: as §2
UO-31 = assay: Cytotoxicity against human UO31 cells assessed as cell growth at 0.001 uM after 48 hrs by sulforhodamine B assay; settings: UO-31, 48 h, read-out: Activity
MOLT-4 = assay: Cytotoxicity against human MOLT4 cells assessed as cell growth at 0.001 uM after 48 hrs by sulforhodamine B assay; settings: MOLT-4, 48 h, read-out: Activity
IGROV-1 = assay: Cytotoxicity against human IGROV1 cells assessed as cell growth at 0.001 uM after 48 hrs by sulforhodamine B assay; settings: IGROV-1, 48 h, read-out: Activity

COc1cc(C)cc(-c2nn(CC#N)cc2-c2ccc(-c3cccc(C(C)=O)c3)nc2)c1
GI50 (NCI-H460): 2.04 µM
TGI (NCI-H460): 5.72 µM
CC50 (NCI-H460): 26.6 µM
growth at 1 µM (T47D [1]): -7%
growth at 10 µM (BT-549): -24%
growth at 0.001 µM (A549 [2]): 97%
growth at 10 µM (CAKI-1): 17.8%
GI50 (OVCAR-8): 3.16 µM
TGI (OVCAR-8): 35.2 µM
CC50 (OVCAR-8): > 100 µM
growth at 0.1 µM (HT-29): 99%
growth at 0.001 µM (PC-3): 94%
growth at 0.01 µM (NCI/ADR-RES): 91%
GI50 (M14 [3]): 1.17 µM
TGI (M14 [3]): 3.3 µM
growth at 0.001 µM (LOX IMVI [4]): 98%
growth at 10 µM (T47D [5]): -29%
GI50 (OVCAR-4): 3.76 µM
TGI (OVCAR-4): > 100 µM
CC50 (OVCAR-4): > 100 µM
growth at 1 µM (UACC-62): 38%
growth at 0.001 µM (NCI-H322M [6]): 94%
growth at 0.01 µM (SK-OV-3): 101%
growth at 0.1 µM (M14 [7]): 58%
growth at 1 µM (SW-620 [8]): 4%
GI50 (LOX IMVI [9]): 3.52 µM
TGI (LOX IMVI [9]): > 100 µM
CC50 (LOX IMVI [9]): > 100 µM
GI50 (HCT-116): 2.33 µM
TGI (HCT-116): 10.6 µM
CC50 (HCT-116): 87.4 µM
GI50 (SW-620 [10]): 1.3 µM
TGI (SW-620 [10]): 19.3 µM
CC50 (SW-620 [10]): > 100 µM
growth at 0.1 µM (NCI-H322M [11]): 95%
GI50 (ACHN): 4.19 µM
LC50 (concentration giving 50% net cell kill) (ACHN): > 100 µM
TGI (ACHN): > 100 µM
growth at 10 µM (HCC 2998): 28.6%
growth at 0.001 µM (SF-268): 99%
growth at 1 µM (M14 [12]): -53%
growth at 10 µM (A549 [13]): -22%
growth at 0.001 µM (UO-31): 86%
growth at 0.001 µM (MOLT-4): 97%
growth at 0.001 µM (IGROV-1): 106%

COc1cc(C)cc(-c2c(-c3ccnc(-c4ccc(N(C)C)cc4)c3)cnn2CC#N)c1
GI50 (NCI-H460): 0.0577 µM
TGI (NCI-H460): 0.282 µM
CC50 (NCI-H460): 4.99 µM
growth at 1 µM (T47D [1]): 19%
growth at 10 µM (BT-549): -25%
growth at 0.001 µM (A549 [2]): 95%
growth at 10 µM (CAKI-1): 15.9%
GI50 (OVCAR-8): 0.236 µM
TGI (OVCAR-8): > 100 µM
CC50 (OVCAR-8): > 100 µM
growth at 0.1 µM (HT-29): -24%
growth at 0.001 µM (PC-3): 101%
growth at 0.01 µM (NCI/ADR-RES): 80%
GI50 (M14 [3]): 0.0541 µM
TGI (M14 [3]): 0.483 µM
CC50 (M14 [3]; read-out: LC50 (the source's name)): > 100 µM
growth at 0.001 µM (LOX IMVI [4]): 88%
growth at 10 µM (T47D [5]): 6%
GI50 (OVCAR-4): 0.27 µM
TGI (OVCAR-4): > 100 µM
CC50 (OVCAR-4): > 100 µM
growth at 1 µM (UACC-62): 18%
growth at 0.001 µM (NCI-H322M [6]): 97%
growth at 0.01 µM (SK-OV-3): 47%
growth at 0.1 µM (M14 [7]): -16%
growth at 1 µM (SW-620 [8]): 11%
GI50 (LOX IMVI [9]): 0.0668 µM
TGI (LOX IMVI [9]): > 100 µM
CC50 (LOX IMVI [9]): > 100 µM
GI50 (HCT-116): 0.0501 µM
TGI (HCT-116): 1.03 µM
CC50 (HCT-116): > 100 µM
GI50 (SW-620 [10]): 0.0394 µM
TGI (SW-620 [10]): > 100 µM
CC50 (SW-620 [10]): > 100 µM
growth at 0.1 µM (NCI-H322M [11]): 20%
GI50 (ACHN): 0.068 µM
LC50 (concentration giving 50% net cell kill) (ACHN): > 100 µM
TGI (ACHN): > 100 µM
growth at 10 µM (HCC 2998): -57.5%
growth at 0.001 µM (SF-268): 98%
growth at 1 µM (M14 [12]): -9%
growth at 10 µM (A549 [13]): 4%
growth at 0.001 µM (UO-31): 83%
growth at 0.001 µM (MOLT-4): 96%
growth at 0.001 µM (IGROV-1): 95%
